Measured values published in ChEMBL document CHEMBL5724801, “EUbOPEN Chemogenomics Library - Multiplex” (2024).
Where “and” joins values, the source holds several entries; their conditions need not be identical. Equal entries are not always repeated.

Tested on: Fibroblast
Assay: Multiplex assay against human fibroblast
Format: toxicity, cell-based
In short: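 Phenotypes for tubulin, mitochondrial mass and membrane permeability are expressed as per cents of healthy-nucleus cells. Cells were stained live at seeding with Hoechst33342, BioTracker Green Microtubule Cytoskeleton Dye, MitoTracker Red and Annexin V Alexa Fluor 680, then imaged after compound addition on a CQ1 microscope at 37°C and 5% CO2. Machine-learning gating in CellPathfinder separated Hoechst high-intensity objects from normal cells, divided normal cells by nuclear state (healthy, pyknosed, fragmented) and divided pyknosed cells into mitotic or apoptotic.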

[1] = 12 h, 1 µM, compound concentration 1 uM
[2] = 12 h, 10 µM, compound concentration 10 uM
[3] = 24 h, 1 µM, compound concentration 1 uM
[4] = 24 h, 10 µM, compound concentration 10 uM
[5] = 48 h, 1 µM, compound concentration 1 uM
[6] = 48 h, 10 µM, compound concentration 10 uM

Cc1cc(C)c(NC(=O)C2CC3CCC2C3)c(C)c1 (stereo unspecified)
Population Apoptotic (%) [1]: 12% and 10% | Population Fragmented Nuclei (%) [1]: 14.14% and 5.66% | Population Healthy Nuclei (%) [1]: 59.69% and 81.76% | Population Hoechst High Intensity Objects (%) [1]: 0% | Population Membrane Permeable-Phenotype (%) [1]: 3.51% and 5.38% | Population Mitochondria Different-Phenotype (%) [1]: 7.02% and 6.92% | Population Mitotic Cells (%) [1]: 88% and 90% | Population Normal (%) [1]: 100% | Population Pyknosed Nuclei (%) [1]: 26.18% and 12.58% | Population Tubulin-Different-Phenotype (%) [1]: 12.28% and 22.31% | Total Cell Count [1]: 191 and 159 | Population Apoptotic (%) [2]: 10% and 7.69% | Population Fragmented Nuclei (%) [2]: 12.88% and 9.48% | Population Healthy Nuclei (%) [2]: 62.58% and 78.2% | Population Hoechst High Intensity Objects (%) [2]: 0% | Population Membrane Permeable-Phenotype (%) [2]: 3.92% and 3.64% | Population Mitochondria Different-Phenotype (%) [2]: 10.78% and 7.27% | Population Mitotic Cells (%) [2]: 90% and 92.31% | Population Normal (%) [2]: 100% | Population Pyknosed Nuclei (%) [2]: 24.54% and 12.32% | Population Tubulin-Different-Phenotype (%) [2]: 11.76% and 19.39% | Total Cell Count [2]: 163 and 211 | Population Apoptotic (%) [3]: 16.28% and 15.38% | Population Fragmented Nuclei (%) [3]: 13.89% and 7.5% | Population Healthy Nuclei (%) [3]: 66.2% and 84.38% | Population Hoechst High Intensity Objects (%) [3]: 0% | Population Membrane Permeable-Phenotype (%) [3]: 9.09% and 3.7% | Population Mitochondria Different-Phenotype (%) [3]: 5.59% and 6.67% | Population Mitotic Cells (%) [3]: 83.72% and 84.62% | Population Normal (%) [3]: 100% | Population Pyknosed Nuclei (%) [3]: 19.91% and 8.12% | Population Tubulin-Different-Phenotype (%) [3]: 12.59% and 16.3% | Total Cell Count [3]: 216 and 160 | Population Apoptotic (%) [4]: 9.38% and 12% | Population Fragmented Nuclei (%) [4]: 8.88% and 6.07% | Population Healthy Nuclei (%) [4]: 72.19% and 82.24% | Population Hoechst High Intensity Objects (%) [4]: 0% | Population Membrane Permeable-Phenotype (%) [4]: 7.38% and 2.84% | Population Mitochondria Different-Phenotype (%) [4]: 7.38% and 8.52% | Population Mitotic Cells (%) [4]: 90.62% and 88% | Population Normal (%) [4]: 100% | Population Pyknosed Nuclei (%) [4]: 18.93% and 11.68% | Population Tubulin-Different-Phenotype (%) [4]: 22.13% and 22.73% | Total Cell Count [4]: 169 and 214 | Population Apoptotic (%) [5]: 30.77% and 13.33% | Population Fragmented Nuclei (%) [5]: 8.78% and 7.14% | Population Healthy Nuclei (%) [5]: 84.88% and 83.12% | Population Hoechst High Intensity Objects (%) [5]: 0% | Population Membrane Permeable-Phenotype (%) [5]: 1.15% and 5.47% | Population Mitotic Cells (%) [5]: 69.23% and 86.67% | Population Normal (%) [5]: 100% | Population Pyknosed Nuclei (%) [5]: 6.34% and 9.74% | Population Tubulin-Different-Phenotype (%) [5]: 8.62% and 19.53% | Total Cell Count [5]: 205 and 154 | Population Apoptotic (%) [6]: 50% and 17.65% | Population Fragmented Nuclei (%) [6]: 9.04% and 4.07% | Population Healthy Nuclei (%) [6]: 87.77% and 88.24% | Population Hoechst High Intensity Objects (%) [6]: 0% | Population Membrane Permeable-Phenotype (%) [6]: 1.82% and 2.56% | Population Mitochondria Different-Phenotype (%) [6]: 10.91% and 6.15% | Population Mitotic Cells (%) [6]: 50% and 82.35% | Population Normal (%) [6]: 100% | Population Pyknosed Nuclei (%) [6]: 3.19% and 7.69% | Total Cell Count [6]: 188 and 221

Nc1nccc(-c2ccn3c(N)nccc23)n1
Population Apoptotic (%) [1]: 13.51% and 18.75% | Population Healthy Nuclei (%) [1]: 61.49% and 82.11% | Population Hoechst High Intensity Objects (%) [1]: 0% | Population Membrane Permeable-Phenotype (%) [1]: 5.05% and 4.47% | Population Mitochondria Different-Phenotype (%) [1]: 4.04% and 6.7% | Population Mitotic Cells (%) [1]: 86.49% and 81.25% | Population Normal (%) [1]: 100% | Population Pyknosed Nuclei (%) [1]: 22.98% and 14.68% | Population Tubulin-Different-Phenotype (%) [1]: 7.07% and 20.11% | Total Cell Count [1]: 161 and 218 | Population Apoptotic (%) [2]: 10.71% and 9.09% | Population Fragmented Nuclei (%) [2]: 8.62% and 3.03% | Population Healthy Nuclei (%) [2]: 75.29% and 82.68% | Population Hoechst High Intensity Objects (%) [2]: 0% | Population Membrane Permeable-Phenotype (%) [2]: 8.4% and 3.14% | Population Mitochondria Different-Phenotype (%) [2]: 6.87% and 7.33% | Population Mitotic Cells (%) [2]: 89.29% and 90.91% | Population Normal (%) [2]: 100% | Population Pyknosed Nuclei (%) [2]: 16.09% and 14.29% | Population Tubulin-Different-Phenotype (%) [2]: 9.16% and 16.75% | Total Cell Count [2]: 174 and 231 | Population Apoptotic (%) [3]: 15.56% and 14.81% | Population Fragmented Nuclei (%) [3]: 8.38% and 5.44% | Population Healthy Nuclei (%) [3]: 68.06% and 83.26% | Population Hoechst High Intensity Objects (%) [3]: 0% | Population Membrane Permeable-Phenotype (%) [3]: 0.77% and 2.51% | Population Mitochondria Different-Phenotype (%) [3]: 2.31% and 2.51% | Population Mitotic Cells (%) [3]: 84.44% and 85.19% | Population Normal (%) [3]: 100% | Population Pyknosed Nuclei (%) [3]: 23.56% and 11.3% | Population Tubulin-Different-Phenotype (%) [3]: 13.08% and 16.58% | Total Cell Count [3]: 191 and 239 | Population Apoptotic (%) [4]: 6.98% and 4.35% | Population Fragmented Nuclei (%) [4]: 9.95% and 3.5% | Population Healthy Nuclei (%) [4]: 69.67% and 87.55% | Population Hoechst High Intensity Objects (%) [4]: 0% | Population Membrane Permeable-Phenotype (%) [4]: 4.76% and 5.33% | Population Mitochondria Different-Phenotype (%) [4]: 5.44% and 2.22% | Population Mitotic Cells (%) [4]: 93.02% and 95.65% | Population Normal (%) [4]: 100% | Population Pyknosed Nuclei (%) [4]: 20.38% and 8.95% | Population Tubulin-Different-Phenotype (%) [4]: 16.33% and 21.33% | Total Cell Count [4]: 211 and 257 | Population Apoptotic (%) [5]: 22.73% and 26.09% | Population Fragmented Nuclei (%) [5]: 8.37% and 5.8% | Population Healthy Nuclei (%) [5]: 81.4% and 83.93% | Population Hoechst High Intensity Objects (%) [5]: 0% | Population Membrane Permeable-Phenotype (%) [5]: 1.14% and 3.72% | Population Mitochondria Different-Phenotype (%) [5]: 9.71% and 2.66% | Population Mitotic Cells (%) [5]: 77.27% and 73.91% | Population Normal (%) [5]: 100% | Population Pyknosed Nuclei (%) [5]: 10.23% and 10.27% | Total Cell Count [5]: 215 and 224 | Population Apoptotic (%) [6]: 23.53% and 19.05% | Population Fragmented Nuclei (%) [6]: 6.48% and 4.4% | Population Healthy Nuclei (%) [6]: 86.64% and 87.2% | Population Hoechst High Intensity Objects (%) [6]: 0% | Population Membrane Permeable-Phenotype (%) [6]: 1.87% and 1.83% | Population Mitotic Cells (%) [6]: 76.47% and 80.95% | Population Normal (%) [6]: 100% | Population Pyknosed Nuclei (%) [6]: 6.88% and 8.4% | Total Cell Count [6]: 247 and 250
